This passage reports inhibition and EC50 results from ChEMBL document CHEMBL2390926, “Identification of novel FLT3 kinase inhibitors” (Eur J Med Chem, 2013).

Active and inactive are the calls of the source. The rule behind the calls is not given here.

In test [1] the target is T1, Tyrosine-protein kinase receptor TYRO3 (Homo sapiens) (UniProt Q06418).
T1 sequence (whole entry): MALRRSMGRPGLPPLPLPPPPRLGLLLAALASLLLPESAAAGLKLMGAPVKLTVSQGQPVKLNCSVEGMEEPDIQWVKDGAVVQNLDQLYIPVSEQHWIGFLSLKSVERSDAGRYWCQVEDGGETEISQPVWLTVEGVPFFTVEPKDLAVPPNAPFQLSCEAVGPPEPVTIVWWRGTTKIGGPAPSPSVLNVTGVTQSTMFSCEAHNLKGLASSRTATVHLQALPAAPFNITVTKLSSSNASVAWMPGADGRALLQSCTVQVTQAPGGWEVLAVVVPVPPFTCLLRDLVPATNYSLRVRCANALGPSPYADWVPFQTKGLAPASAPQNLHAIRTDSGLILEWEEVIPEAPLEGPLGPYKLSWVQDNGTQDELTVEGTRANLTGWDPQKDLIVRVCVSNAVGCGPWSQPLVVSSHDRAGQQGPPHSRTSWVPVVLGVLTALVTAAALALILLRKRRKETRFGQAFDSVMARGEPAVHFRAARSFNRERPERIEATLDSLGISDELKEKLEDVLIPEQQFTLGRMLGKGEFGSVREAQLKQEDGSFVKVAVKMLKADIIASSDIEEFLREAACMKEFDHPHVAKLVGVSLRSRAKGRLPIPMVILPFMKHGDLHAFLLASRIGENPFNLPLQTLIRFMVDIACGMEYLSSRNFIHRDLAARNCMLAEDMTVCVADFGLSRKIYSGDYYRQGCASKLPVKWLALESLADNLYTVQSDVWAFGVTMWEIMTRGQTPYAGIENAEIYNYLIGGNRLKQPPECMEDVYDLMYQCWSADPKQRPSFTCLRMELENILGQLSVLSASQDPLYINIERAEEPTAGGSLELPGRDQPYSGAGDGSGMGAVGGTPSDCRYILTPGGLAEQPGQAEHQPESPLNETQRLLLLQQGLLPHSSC
Description: Inhibition of TYRO3 (unknown origin) transfected in mouse Ba/F3 cells at 1 uM after 24 hrs. The format is cell-based. Conditions: BaF3.

Test [2] concerns the target Proto-oncogene tyrosine-protein kinase Src (Homo sapiens) (UniProt P12931). In words: Inhibition of SRC (unknown origin) transfected in mouse Ba/F3 cells at 1 uM after 24 hrs. The format is cell-based. Conditions: BaF3.
In test [3] the target is T2, Megakaryocyte-associated tyrosine-protein kinase (Homo sapiens) (UniProt P42679).
T2 sequence (whole entry): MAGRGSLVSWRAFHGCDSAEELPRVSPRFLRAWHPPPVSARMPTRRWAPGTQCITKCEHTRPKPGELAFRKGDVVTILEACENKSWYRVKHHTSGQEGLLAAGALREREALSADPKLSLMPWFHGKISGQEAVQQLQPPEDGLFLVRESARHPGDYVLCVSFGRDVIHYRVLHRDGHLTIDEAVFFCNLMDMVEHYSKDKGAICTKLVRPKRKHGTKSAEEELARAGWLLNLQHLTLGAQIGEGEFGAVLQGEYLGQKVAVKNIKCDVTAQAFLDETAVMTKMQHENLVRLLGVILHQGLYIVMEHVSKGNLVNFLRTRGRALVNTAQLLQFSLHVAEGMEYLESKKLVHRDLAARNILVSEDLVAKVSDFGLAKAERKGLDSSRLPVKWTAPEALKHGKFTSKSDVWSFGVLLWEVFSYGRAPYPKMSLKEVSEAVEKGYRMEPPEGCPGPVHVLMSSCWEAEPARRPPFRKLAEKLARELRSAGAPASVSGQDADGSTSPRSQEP
Description: Inhibition of MATK1 (unknown origin) transfected in mouse Ba/F3 cells at 1 uM after 24 hrs. The format is cell-based. Conditions: BaF3.

In test [4] the target is Tyrosine-protein kinase HCK (Homo sapiens) (UniProt P08631). Description: Inhibition of HCK (unknown origin) transfected in mouse Ba/F3 cells at 1 uM after 24 hrs. It counts as cell-based. Conditions: BaF3. The gist of the method:
(§1)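 Kinase specificity panel: each Ba/F3 line transformed with one of 24 tyrosine kinases depends on that kinase to grow. Cells were given compound at 1 or 5 µM for 24 h, with DMSO as comparator. Percentage growth was read by ATP-lite luminescence and reported as mean ± SEM.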

Test [5] deals with Receptor tyrosine-protein kinase erbB-2 (Homo sapiens) (UniProt P04626). In words: Inhibition of ERBB2 (unknown origin) transfected in mouse Ba/F3 cells at 1 uM after 24 hrs. The format is cell-based. The conditions noted are these: BaF3. The gist of the method: as §1
Test [6] addresses T3, Ephrin type-A receptor 1 (Homo sapiens) (UniProt P21709).
T3 sequence (whole entry): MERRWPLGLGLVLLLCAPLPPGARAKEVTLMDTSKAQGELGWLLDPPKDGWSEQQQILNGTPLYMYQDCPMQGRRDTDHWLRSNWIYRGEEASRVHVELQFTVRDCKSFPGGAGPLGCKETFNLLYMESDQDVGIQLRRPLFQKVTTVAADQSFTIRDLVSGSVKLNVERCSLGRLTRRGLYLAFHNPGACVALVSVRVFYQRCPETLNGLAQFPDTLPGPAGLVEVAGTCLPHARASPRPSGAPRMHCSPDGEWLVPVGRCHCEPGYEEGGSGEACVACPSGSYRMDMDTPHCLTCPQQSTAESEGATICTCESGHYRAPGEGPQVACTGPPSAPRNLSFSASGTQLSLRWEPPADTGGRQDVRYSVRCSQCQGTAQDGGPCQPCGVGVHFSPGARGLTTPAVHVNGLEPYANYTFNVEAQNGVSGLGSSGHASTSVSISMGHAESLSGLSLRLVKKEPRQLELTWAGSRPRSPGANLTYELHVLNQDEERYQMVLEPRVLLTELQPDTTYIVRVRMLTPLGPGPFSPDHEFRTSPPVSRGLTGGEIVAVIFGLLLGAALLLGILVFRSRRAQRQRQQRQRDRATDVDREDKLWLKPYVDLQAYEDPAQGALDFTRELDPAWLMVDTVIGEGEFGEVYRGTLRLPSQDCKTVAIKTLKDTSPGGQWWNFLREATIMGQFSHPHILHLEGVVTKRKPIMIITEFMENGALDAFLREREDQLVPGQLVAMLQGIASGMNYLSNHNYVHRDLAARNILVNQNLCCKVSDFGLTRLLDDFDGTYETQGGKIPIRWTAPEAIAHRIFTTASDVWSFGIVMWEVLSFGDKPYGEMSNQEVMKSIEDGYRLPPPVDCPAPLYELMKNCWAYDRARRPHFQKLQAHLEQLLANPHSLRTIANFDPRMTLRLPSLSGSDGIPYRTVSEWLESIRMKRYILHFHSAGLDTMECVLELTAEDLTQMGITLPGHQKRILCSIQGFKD
In words: Inhibition of EPHA1 (unknown origin) transfected in mouse Ba/F3 cells at 1 uM after 24 hrs. It counts as cell-based. The conditions noted are these: BaF3. The gist of the method: as §1

The subject of the next test is HEL. In words: Cytotoxicity against human HEL cells after 72 hrs by plate reader analysis. It counts as functional, cell-based.
The subject of the next test is MOLM-13. Description: Cytotoxicity against human MOLM13 cells after 72 hrs by plate reader analysis. The format is functional, cell-based. The conditions noted are these: MOLM-13, 72 h.
A short description of test [7]: Cytotoxicity against mouse BA/F3 cells transfected with FLT3-ITD after 24 hrs by plate reader analysis. Conditions: BaF3, 24 h.
A short description of test [8]: Cytotoxicity against mouse BA/F3 cells transfected with FLT3-ITD after 24 hrs by plate reader analysis in presence of IL3. Conditions: BaF3, 24 h.

Sequence of Tyrosine-protein kinase HCK (Homo sapiens) (P08631 2-526 limits assumed): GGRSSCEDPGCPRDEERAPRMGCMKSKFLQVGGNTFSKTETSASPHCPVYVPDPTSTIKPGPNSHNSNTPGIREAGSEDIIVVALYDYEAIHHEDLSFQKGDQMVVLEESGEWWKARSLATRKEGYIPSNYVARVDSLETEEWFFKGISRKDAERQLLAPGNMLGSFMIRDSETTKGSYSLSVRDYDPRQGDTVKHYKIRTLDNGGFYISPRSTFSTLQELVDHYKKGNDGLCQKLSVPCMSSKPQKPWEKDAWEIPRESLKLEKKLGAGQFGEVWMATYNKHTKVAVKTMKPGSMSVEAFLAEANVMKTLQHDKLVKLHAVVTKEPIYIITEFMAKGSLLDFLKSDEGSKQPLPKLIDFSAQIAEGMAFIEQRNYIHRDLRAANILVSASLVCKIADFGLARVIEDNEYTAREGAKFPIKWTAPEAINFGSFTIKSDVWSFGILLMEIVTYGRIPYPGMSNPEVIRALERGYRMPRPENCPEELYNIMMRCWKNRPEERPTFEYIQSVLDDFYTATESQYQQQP
Sequence of Receptor tyrosine-protein kinase erbB-2 (Homo sapiens) (P04626 whole entry): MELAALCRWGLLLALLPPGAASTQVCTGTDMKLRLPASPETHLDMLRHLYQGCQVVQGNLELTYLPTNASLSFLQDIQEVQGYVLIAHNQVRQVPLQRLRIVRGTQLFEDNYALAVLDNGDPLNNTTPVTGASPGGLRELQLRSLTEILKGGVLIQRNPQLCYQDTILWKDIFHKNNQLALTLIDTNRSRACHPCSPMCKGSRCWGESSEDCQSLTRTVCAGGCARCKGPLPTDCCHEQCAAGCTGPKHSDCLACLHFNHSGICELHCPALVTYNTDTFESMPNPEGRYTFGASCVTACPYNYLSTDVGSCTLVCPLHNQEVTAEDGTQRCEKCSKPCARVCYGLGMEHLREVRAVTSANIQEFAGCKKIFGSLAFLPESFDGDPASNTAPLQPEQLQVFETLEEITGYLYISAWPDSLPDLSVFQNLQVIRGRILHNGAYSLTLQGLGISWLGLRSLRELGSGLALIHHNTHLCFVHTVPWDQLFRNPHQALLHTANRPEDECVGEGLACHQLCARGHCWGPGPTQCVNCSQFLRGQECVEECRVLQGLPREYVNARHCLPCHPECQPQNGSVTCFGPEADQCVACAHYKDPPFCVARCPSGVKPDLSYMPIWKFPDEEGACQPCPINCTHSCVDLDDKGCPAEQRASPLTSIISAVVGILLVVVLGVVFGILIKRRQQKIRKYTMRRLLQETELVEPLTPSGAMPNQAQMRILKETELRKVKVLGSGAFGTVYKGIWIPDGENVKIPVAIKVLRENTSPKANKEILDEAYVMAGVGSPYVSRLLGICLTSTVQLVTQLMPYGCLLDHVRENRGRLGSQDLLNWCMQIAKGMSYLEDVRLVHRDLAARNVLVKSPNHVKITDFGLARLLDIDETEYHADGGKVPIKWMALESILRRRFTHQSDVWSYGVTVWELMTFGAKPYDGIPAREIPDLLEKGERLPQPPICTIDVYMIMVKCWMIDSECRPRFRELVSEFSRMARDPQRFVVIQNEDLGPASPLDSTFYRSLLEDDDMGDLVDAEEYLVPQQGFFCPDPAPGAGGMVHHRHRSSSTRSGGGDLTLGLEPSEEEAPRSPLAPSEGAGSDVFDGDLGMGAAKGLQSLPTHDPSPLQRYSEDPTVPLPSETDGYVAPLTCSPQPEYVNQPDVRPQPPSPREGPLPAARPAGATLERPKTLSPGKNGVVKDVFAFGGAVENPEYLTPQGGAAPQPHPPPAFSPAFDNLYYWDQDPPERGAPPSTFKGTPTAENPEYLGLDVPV
Sequence of Proto-oncogene tyrosine-protein kinase Src (Homo sapiens) (P12931 2-536 limits assumed): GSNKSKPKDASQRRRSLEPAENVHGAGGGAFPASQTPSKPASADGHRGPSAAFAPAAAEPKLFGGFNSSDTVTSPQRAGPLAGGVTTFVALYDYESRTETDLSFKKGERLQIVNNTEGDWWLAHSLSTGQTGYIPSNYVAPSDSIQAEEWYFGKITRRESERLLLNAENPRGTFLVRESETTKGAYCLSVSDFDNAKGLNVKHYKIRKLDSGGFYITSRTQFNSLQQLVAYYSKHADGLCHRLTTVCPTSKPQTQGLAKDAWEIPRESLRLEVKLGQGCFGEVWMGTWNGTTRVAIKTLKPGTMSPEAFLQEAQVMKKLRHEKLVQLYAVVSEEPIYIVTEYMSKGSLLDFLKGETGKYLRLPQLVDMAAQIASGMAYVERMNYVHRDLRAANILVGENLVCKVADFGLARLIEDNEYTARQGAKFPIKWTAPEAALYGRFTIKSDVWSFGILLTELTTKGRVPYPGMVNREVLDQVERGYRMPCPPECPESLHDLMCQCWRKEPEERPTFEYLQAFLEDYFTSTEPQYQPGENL

As to `Cc1cccc(C(=O)Nc2cc(-c3ccc(F)cc3)n[nH]2)c1`, the inhibition result in [1], in test [2], in [3], in test [4], in test [5] and in test [6] was “inactive” in each case. In addition, the EC50 (commonly the concentration that produces a half-maximal response) with HEL is 62 µM; with MOLM-13, 0.63 µM; in [7], 0.296 µM; in [8], 21 µM.

`COc1ccc(C(=O)Nc2cc(-c3ccccc3)[nH]n2)cc1`: the inhibition result in test [1], in test [2], in test [3], in test [4], in test [5] and in test [6] was “inactive” in each case. Also, the EC50 with HEL was 47 µM; in the test with MOLM-13 it was 0.292 µM; in test [7] it was 0.036 µM; in [8] it was 18 µM.

On to `Cc1ccc(-c2cc(NC(=O)c3ccc(F)cc3)[nH]n2)cc1`, for which the inhibition entry in test [1], in test [2], in test [3], in [4], in test [5] and in test [6] was “inactive” in each case. The EC50 in the test on HEL came out at 1000 µM; with MOLM-13 it was 0.612 µM; in [7], 0.138 µM; in test [8], 23 µM.

With `Fc1ccc(-c2n[nH]cc2-c2ccncc2)cc1Cl`, the EC50 with HEL turned out to be 1000 µM; in the test with MOLM-13 it was 0.258 µM; in test [7] it was 0.405 µM; in test [8] it was 16 µM.

As for `Cc1ccc(-n2cnc3cc(Nc4nnc(C)c5ccccc45)ccc32)cc1`, the EC50 with HEL is 14 µM; with MOLM-13, 0.332 µM; in test [7] it was 0.717 µM; in [8], 19 µM.
